The record followed here is ChEMBL document CHEMBL1148687, “Identification of a novel 4-aminomethylpiperidine class of M3 muscarinic receptor antagonists and structural insight into their M3 selectivity” (J Med Chem, 2006).

For orientation: Ki means a measure of affinity in units of concentration, obtained from inhibition or displacement. A higher Ki goes with weaker binding. The term inhibition denotes the relative decrease from the control value, in per cent.

The target in one experiment is T1, Muscarinic acetylcholine receptor M3 (Homo sapiens, UniProt P20309). Put plainly: Inhibition of [3H]NMS binding to human cloned M3 receptor expressed in CHO cells. It is filed as cell-based. Put shortly: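 Competition against specific [3H]-NMS binding on membranes of CHO cells expressing cloned human receptor subtypes. Assay buffer 50 mM Tris-HCl, 10 mM MgCl2, 1 mM EDTA, pH 7.4, highest final concentration 10 µM.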
Target sequence in this assay (P20309 whole entry): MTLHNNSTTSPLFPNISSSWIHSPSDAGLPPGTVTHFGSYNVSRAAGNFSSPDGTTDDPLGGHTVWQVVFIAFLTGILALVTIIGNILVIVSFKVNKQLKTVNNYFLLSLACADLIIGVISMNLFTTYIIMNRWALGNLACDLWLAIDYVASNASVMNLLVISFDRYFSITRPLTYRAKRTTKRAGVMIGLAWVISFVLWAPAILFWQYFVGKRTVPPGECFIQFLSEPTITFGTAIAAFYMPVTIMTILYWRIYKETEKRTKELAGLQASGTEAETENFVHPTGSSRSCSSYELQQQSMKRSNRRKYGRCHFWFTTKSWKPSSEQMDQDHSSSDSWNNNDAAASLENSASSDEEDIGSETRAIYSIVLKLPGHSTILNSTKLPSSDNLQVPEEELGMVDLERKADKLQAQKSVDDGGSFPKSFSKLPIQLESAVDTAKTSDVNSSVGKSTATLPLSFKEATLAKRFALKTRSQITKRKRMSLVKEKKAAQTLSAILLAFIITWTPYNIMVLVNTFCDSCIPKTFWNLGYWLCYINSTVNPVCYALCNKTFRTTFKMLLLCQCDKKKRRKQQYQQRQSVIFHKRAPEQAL
`O=C(NCCC1CCNCC1)[C@H]1CCCN1C(=O)[C@@H]1CCCN1C(=O)CC(c1ccccc1)(c1ccccc1)c1ccccc1` yielded a Ki of 0.029 µM.

As to `NC1CCCC(NC(=O)[C@H]2CCCN2C(=O)[C@@H]2CCCN2C(=O)CC(c2ccccc2)(c2ccccc2)c2ccccc2)C1` (some centres undefined), the Ki was found to be 0.17 µM. This Ki lies about 5.9-fold higher than the previous one.

`O=C(NC[C@@H]1CCCNC1)[C@H]1CCCN1C(=O)[C@@H]1CCCN1C(=O)CC(c1ccccc1)(c1ccccc1)c1ccccc1` registered a Ki of 0.023 µM.

`NCC1CCN(C(=O)[C@H]2CCCN2C(=O)[C@@H]2CCCN2C(=O)CC(c2ccccc2)(c2ccccc2)c2ccccc2)CC1` had a Ki of 0.15 µM.

`O=C(NCC1CCNCC1)[C@H]1CCCN1C(=O)[C@@H]1CCCN1C(=O)CC(c1ccccc1)(c1ccccc1)c1ccccc1` returned a Ki of 0.049 µM.

`N[C@H]1CCCC[C@@H]1NC(=O)[C@H]1CCCN1C(=O)[C@@H]1CCCN1C(=O)CC(c1ccccc1)(c1ccccc1)c1ccccc1`: the Ki worked out at 0.048 µM.

A further experiment deals with T1, Muscarinic acetylcholine receptor M3. Put plainly: Inhibition of [3H]NMS binding to human cloned M3 receptor expressed in CHO cells at 1 uM. Type of experiment: cell-based.
Target sequence in this assay (P20309 whole entry, looked up): as the sequence (P20309 whole entry) above
For the compound `Nc1cccc(CNC(=O)[C@H]2CCCN2C(=O)[C@@H]2CCCN2C(=O)CC(c2ccccc2)(c2ccccc2)c2ccccc2)c1`, the inhibition stood at 6%.

For the compound `Nc1ccccc1CNC(=O)[C@H]1CCCN1C(=O)[C@@H]1CCCN1C(=O)CC(c1ccccc1)(c1ccccc1)c1ccccc1` (stereo in doubt; 45), the inhibition was found to be 5%.

With `NC1CCN(C(=O)[C@H]2CCCN2C(=O)[C@@H]2CCCN2C(=O)CC(c2ccccc2)(c2ccccc2)c2ccccc2)C1` (some centres undefined), the inhibition stood at 0%.

As to `O=C([C@H]1CCCN1C(=O)[C@@H]1CCCN1C(=O)CC(c1ccccc1)(c1ccccc1)c1ccccc1)N1CCC2NCCC21` (some centres undefined), the inhibition was determined as 7%.

For the compound `O=C(NC1CCNCC1)[C@H]1CCCN1C(=O)[C@@H]1CCCN1C(=O)CC(c1ccccc1)(c1ccccc1)c1ccccc1`, the inhibition stood at 4%.

Regarding `NC1CCCN(C(=O)[C@H]2CCCN2C(=O)[C@@H]2CCCN2C(=O)CC(c2ccccc2)(c2ccccc2)c2ccccc2)C1` (some centres undefined), the inhibition was 22%.

Turning to `Nc1ccc(CNC(=O)[C@H]2CCCN2C(=O)[C@@H]2CCCN2C(=O)CC(c2ccccc2)(c2ccccc2)c2ccccc2)cc1`, the inhibition amounted to 6%.

For the compound `O=C(NCC1CCCCN1)[C@H]1CCCN1C(=O)[C@@H]1CCCN1C(=O)CC(c1ccccc1)(c1ccccc1)c1ccccc1` (some centres undefined), the inhibition came to 28%.

Regarding `O=C(NCCC1CCNCC1)[C@H]1CCCN1C(=O)[C@@H]1CCCN1C(=O)CC(c1ccccc1)(c1ccccc1)c1ccccc1`, the inhibition came out at 88%.

With `O=C(NCC1CCNC1)[C@H]1CCCN1C(=O)[C@@H]1CCCN1C(=O)CC(c1ccccc1)(c1ccccc1)c1ccccc1` (some centres undefined), the inhibition was found to be 33%.

Regarding `NCC1CCCN(C(=O)[C@H]2CCCN2C(=O)[C@@H]2CCCN2C(=O)CC(c2ccccc2)(c2ccccc2)c2ccccc2)C1` (some centres undefined), the inhibition was 32%.

Consider `Nc1ccccc1CNC(=O)[C@H]1CCCN1C(=O)[C@@H]1CCCN1C(=O)CC(c1ccccc1)(c1ccccc1)c1ccccc1` (stereo in doubt; 46), for which the inhibition was 10%.

For `NC1CCCC(NC(=O)[C@H]2CCCN2C(=O)[C@@H]2CCCN2C(=O)CC(c2ccccc2)(c2ccccc2)c2ccccc2)C1` (some centres undefined), the inhibition is 59%.

In the case of `O=C([C@H]1CCCN1C(=O)[C@@H]1CCCN1C(=O)CC(c1ccccc1)(c1ccccc1)c1ccccc1)N1CCNCC1`, the inhibition was determined as 12%.

For `Nc1ccccc1NC(=O)[C@H]1CCCN1C(=O)[C@@H]1CCCN1C(=O)CC(c1ccccc1)(c1ccccc1)c1ccccc1`, the inhibition came to 11%.

Regarding `NC1CCC(NC(=O)[C@H]2CCCN2C(=O)[C@@H]2CCCN2C(=O)CC(c2ccccc2)(c2ccccc2)c2ccccc2)CC1` (some centres undefined), the inhibition was -7%.

Consider `O=C([C@H]1CCCN1C(=O)[C@@H]1CCCN1C(=O)CC(c1ccccc1)(c1ccccc1)c1ccccc1)N1CC2CNCC2C1` (some centres undefined), for which the inhibition worked out at 7%.

Take `N[C@@H]1CCCC[C@@H]1NC(=O)[C@H]1CCCN1C(=O)[C@@H]1CCCN1C(=O)CC(c1ccccc1)(c1ccccc1)c1ccccc1`: the inhibition worked out at 40%.

For the compound `O=C(NC[C@@H]1CCCNC1)[C@H]1CCCN1C(=O)[C@@H]1CCCN1C(=O)CC(c1ccccc1)(c1ccccc1)c1ccccc1`, the inhibition was determined as 91%.

Consider `NCCCNC(=O)[C@H]1CCCN1C(=O)[C@@H]1CCCN1C(=O)CC(c1ccccc1)(c1ccccc1)c1ccccc1`, for which the inhibition worked out at 2%.

`O=C(NC1CCNC1)[C@H]1CCCN1C(=O)[C@@H]1CCCN1C(=O)CC(c1ccccc1)(c1ccccc1)c1ccccc1` (some centres undefined): the inhibition was -4%.

In the case of `NCc1cccc(NC(=O)[C@H]2CCCN2C(=O)[C@@H]2CCCN2C(=O)CC(c2ccccc2)(c2ccccc2)c2ccccc2)c1`, the inhibition turned out to be 12%.

`NCC1CCN(C(=O)[C@H]2CCCN2C(=O)[C@@H]2CCCN2C(=O)CC(c2ccccc2)(c2ccccc2)c2ccccc2)CC1`: the inhibition stood at 59%.

For `Nc1ccc(NC(=O)[C@H]2CCCN2C(=O)[C@@H]2CCCN2C(=O)CC(c2ccccc2)(c2ccccc2)c2ccccc2)cc1`, the inhibition is 8%.

Take `Nc1cccc(NC(=O)[C@H]2CCCN2C(=O)[C@@H]2CCCN2C(=O)CC(c2ccccc2)(c2ccccc2)c2ccccc2)c1`: the inhibition is 0%.

Turning to `O=C([C@H]1CCCN1C(=O)[C@@H]1CCCN1C(=O)CC(c1ccccc1)(c1ccccc1)c1ccccc1)N1CCCNC1`, the inhibition came to 12%.

As to `NCC1CCCCN1C(=O)[C@H]1CCCN1C(=O)[C@@H]1CCCN1C(=O)CC(c1ccccc1)(c1ccccc1)c1ccccc1` (some centres undefined), the inhibition came out at 5%.

Take `O=C(NCC1CCNCC1)[C@H]1CCCN1C(=O)[C@@H]1CCCN1C(=O)CC(c1ccccc1)(c1ccccc1)c1ccccc1`: the inhibition stood at 82%.

For the compound `O=C([C@H]1CCCN1C(=O)[C@@H]1CCCN1C(=O)CC(c1ccccc1)(c1ccccc1)c1ccccc1)N1CCCNCC1`, the inhibition was -2%.

For `NCC1CCN(C(=O)[C@H]2CCCN2C(=O)[C@@H]2CCCN2C(=O)CC(c2ccccc2)(c2ccccc2)c2ccccc2)C1` (some centres undefined), the inhibition was 7%.

As to `N[C@H]1CCCC[C@@H]1NC(=O)[C@H]1CCCN1C(=O)[C@@H]1CCCN1C(=O)CC(c1ccccc1)(c1ccccc1)c1ccccc1`, the inhibition was determined as 80%.

Consider `NCc1ccc(NC(=O)[C@H]2CCCN2C(=O)[C@@H]2CCCN2C(=O)CC(c2ccccc2)(c2ccccc2)c2ccccc2)cc1`, for which the inhibition came out at 9%.

For `NCCNC(=O)[C@H]1CCCN1C(=O)[C@@H]1CCCN1C(=O)CC(c1ccccc1)(c1ccccc1)c1ccccc1`, the inhibition was -4%.
